Laboratory results from ChEMBL document CHEMBL4393665 (Eur J Med Chem, 2019).

How the values were obtained:
[1] = Half life in PBS at 1 uM by LC-MS/MS analysis; type: physicochemical
Summary of the method: (§1)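 Samples were incubated in phosphate buffer or human plasma and analysed by LC-MS/MS in product ion scan mode. Analyte concentration was monitored over incubation time. The slope of ln(concentration) versus time gave the first-order degradation rate constant k, and t1/2 was calculated from k. Ketoprofen ethyl ester served as a reference to confirm that the plasma batch was enzymatically active.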

[2] = Half life in human plasma at 1 uM by LC-MS/MS analysis; type: ADME, cell-free; summary of the method: as §1
[3] = target: T1, ATP-dependent translocase ABCB1 (Homo sapiens, UniProt P08183); assay: Inhibition of P-gp in human K562/DOX cells assessed as drug level causing 50% increase in nuclear pirarubicin concentration incubated for 30 mins by spectroflurometry; type: cell-based; conditions: read-out: I0.5
Summary of the method: (§2)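 Pirarubicin uptake into nuclei was measured in P-gp-overexpressing, doxorubicin-resistant K562/DOX cells. [I]0.5 is the modulator concentration giving a half-maximal increase (α = 0.5) in nuclear pirarubicin concentration. αmax is the maximum increase obtainable in resistant cells. Mean ± SE of three independent experiments.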

[4] = target: T1, ATP-dependent translocase ABCB1; assay: Inhibition of P-gp in human K562/DOX cells assessed as drug level causing maximum increase in nuclear pirarubicin concentration incubated for 30 mins by spectroflurometry relative to control; type: cell-based; conditions: 0.5 h; summary of the method: as §2
[5] = Drug degradation in human plasma at 1 uM measured upto 120 mins by LC-MS/MS analysis; type: ADME, cell-free; conditions: 2 h; summary of the method: as §1
[6] = target: T1, ATP-dependent translocase ABCB1; assay: Inhibition of P-glycoprotein-mediated Rhodamine-123 efflux in human K562 cells assessed as Rhodamine-123 accumulation at 1 uM preincubated for 15 mins followed by Rhodamine-123 addition measured after 30 mins by flow cytometry; type: cell-based; conditions: k562, 0.5 h
[7] = target: T1, ATP-dependent translocase ABCB1; assay: Inhibition of P-glycoprotein (unknown origin) in MDCK-MDR1 assessed as inhibtion of calcein-AM transport incubated for 30 mins by fluorescence assay; type: cell-based
[8] = target: T1, ATP-dependent translocase ABCB1; assay: Inhibition of P-glycoprotein (unknown origin) in MDCK-MDR1 assessed as reduction of ATP consumption pre-incubated for 2 hrs followed by substrate addition shaken for 5 mins by luminescence assay; type: cell-based; conditions: mdck-mdr1, 5 min
[9] = target: T2, Broad substrate specificity ATP-binding cassette transporter ABCG2 (Homo sapiens, UniProt Q9UNQ0); assay: Inhibition of BCRP (unknown origin) in MDCK-BCRP assessed as inhibtion of hoechst 33342 transport incubated for 30 mins by fluorescence assay
T2 sequence (Q9UNQ0 whole entry): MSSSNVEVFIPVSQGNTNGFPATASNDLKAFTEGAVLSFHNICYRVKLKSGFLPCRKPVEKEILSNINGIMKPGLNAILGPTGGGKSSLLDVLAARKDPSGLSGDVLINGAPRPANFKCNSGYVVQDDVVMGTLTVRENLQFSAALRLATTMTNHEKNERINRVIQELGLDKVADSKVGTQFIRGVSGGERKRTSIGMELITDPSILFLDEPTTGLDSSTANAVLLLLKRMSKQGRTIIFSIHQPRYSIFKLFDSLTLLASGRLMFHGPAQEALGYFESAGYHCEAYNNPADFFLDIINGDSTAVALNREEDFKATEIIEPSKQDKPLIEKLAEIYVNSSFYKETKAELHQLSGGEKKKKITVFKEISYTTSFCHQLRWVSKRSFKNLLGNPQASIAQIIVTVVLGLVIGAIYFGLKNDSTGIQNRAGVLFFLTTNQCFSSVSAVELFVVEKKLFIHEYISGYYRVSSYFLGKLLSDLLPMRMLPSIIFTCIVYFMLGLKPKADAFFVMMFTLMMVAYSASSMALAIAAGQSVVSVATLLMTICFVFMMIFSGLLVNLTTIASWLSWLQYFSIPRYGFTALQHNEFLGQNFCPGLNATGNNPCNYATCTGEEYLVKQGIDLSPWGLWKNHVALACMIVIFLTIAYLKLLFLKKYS

T1 sequence (P08183 whole entry): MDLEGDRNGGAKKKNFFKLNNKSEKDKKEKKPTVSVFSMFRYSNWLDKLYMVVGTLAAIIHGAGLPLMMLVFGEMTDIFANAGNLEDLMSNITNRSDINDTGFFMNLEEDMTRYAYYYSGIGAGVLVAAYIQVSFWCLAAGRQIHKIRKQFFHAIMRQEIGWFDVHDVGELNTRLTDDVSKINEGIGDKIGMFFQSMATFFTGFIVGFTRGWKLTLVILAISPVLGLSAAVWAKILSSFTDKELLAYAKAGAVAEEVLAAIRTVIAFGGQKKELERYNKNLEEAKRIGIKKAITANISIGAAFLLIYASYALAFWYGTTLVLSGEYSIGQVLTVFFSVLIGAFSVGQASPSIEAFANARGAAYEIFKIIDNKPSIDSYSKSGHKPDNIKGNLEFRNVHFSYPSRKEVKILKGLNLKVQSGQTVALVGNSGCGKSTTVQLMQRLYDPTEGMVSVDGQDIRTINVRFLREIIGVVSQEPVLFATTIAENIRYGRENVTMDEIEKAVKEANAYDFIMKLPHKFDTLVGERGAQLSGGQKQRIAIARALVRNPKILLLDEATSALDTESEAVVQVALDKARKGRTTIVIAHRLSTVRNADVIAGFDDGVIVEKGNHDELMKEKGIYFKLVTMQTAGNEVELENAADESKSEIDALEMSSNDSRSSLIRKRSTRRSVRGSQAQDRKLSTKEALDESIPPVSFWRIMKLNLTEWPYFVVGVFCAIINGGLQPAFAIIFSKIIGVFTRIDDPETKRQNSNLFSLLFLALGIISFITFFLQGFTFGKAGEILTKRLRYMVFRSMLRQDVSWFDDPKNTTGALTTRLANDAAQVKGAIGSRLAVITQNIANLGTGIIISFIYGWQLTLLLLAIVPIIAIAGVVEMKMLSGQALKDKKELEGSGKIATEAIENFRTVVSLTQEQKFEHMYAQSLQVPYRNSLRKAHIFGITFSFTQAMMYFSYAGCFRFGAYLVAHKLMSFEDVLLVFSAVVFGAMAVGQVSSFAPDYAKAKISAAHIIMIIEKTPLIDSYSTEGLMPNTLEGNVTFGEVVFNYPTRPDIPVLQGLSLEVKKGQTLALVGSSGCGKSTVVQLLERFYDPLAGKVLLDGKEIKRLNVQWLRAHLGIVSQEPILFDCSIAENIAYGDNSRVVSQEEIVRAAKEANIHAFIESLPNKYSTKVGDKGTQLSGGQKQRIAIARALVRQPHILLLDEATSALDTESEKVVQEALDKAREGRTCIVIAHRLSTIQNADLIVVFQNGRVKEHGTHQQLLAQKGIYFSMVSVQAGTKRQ

| half-life at 1 µM [1] | half-life at 1 µM [2] | IC50 [3] | Alpha max [4] | Stability [5] | inhibition (INH) [6] | EC50 [7] | inhibition (INH) [8] | EC50 [9] | Compound |
| --- | --- | --- | --- | --- | --- | --- | --- | --- | --- |
| > 4 h | > 4 h |  |  |  |  |  |  |  | COc1cc(/C=C/C(=O)OCCCCCN(C)CCCOC(=O)c2cc(OC)c(OC)c(OC)c2)cc(OC)c1OC |
| > 4 h | > 4 h | 0.19 µM | 0.77 |  |  |  |  |  | COc1cc(/C=C/C(=O)OCCCCCCN(C)CCOC(=O)c2cc(OC)c(OC)c(OC)c2)cc(OC)c1OC |
| > 4 h | 0.683 h |  |  | Unstable |  |  |  |  | COc1cc(/C=C/C(=O)OCCCN(C)CCCCCOC(=O)c2cc(OC)c(OC)c(OC)c2)cc(OC)c1OC |
| > 4 h | > 4 h | 0.04 µM | 0.92 |  |  |  |  |  | COc1cc(/C=C/C(=O)OCCCN(C)CCCCCCOC(=O)c2c3ccccc3cc3ccccc23)cc(OC)c1OC |
| > 4 h | > 4 h | 0.27 µM | 0.99 | Stable |  |  |  |  | COc1cc(/C=C/C(=O)OCCCCN(C)CCCCCOC(=O)c2cc(OC)c(OC)c(OC)c2)cc(OC)c1OC |
| > 4 h | > 4 h | 0.17 µM | 0.88 |  |  |  |  |  | COc1cc(/C=C/C(=O)OCCN(C)CCCCCCCOC(=O)c2c3ccccc3cc3ccccc23)cc(OC)c1OC |
| > 4 h | > 4 h | 0.01 µM | 0.93 |  | Not Active | 0.23 µM | Not Active | 3.9 µM | COc1cc(/C=C/C(=O)OCCCCCCCN(C)CCCOC(=O)c2c3ccccc3cc3ccccc23)cc(OC)c1OC |
| > 4 h | > 4 h | 0.04 µM | 0.96 |  | Not Active | 0.92 µM | Not Active | 5.1 µM | COc1cc(/C=C/C(=O)OCCN(C)CCCCCCCCOC(=O)c2c3ccccc3cc3ccccc23)cc(OC)c1OC |
| > 4 h | > 4 h | 0.03 µM | 0.99 |  |  |  |  |  | COc1cc(/C=C/C(=O)OCCCCCCN(C)CCCOC(=O)c2c3ccccc3cc3ccccc23)cc(OC)c1OC |
|  | 1.78 h |  |  |  |  |  |  |  | CCOC(=O)C(C)c1cccc(C(=O)c2ccccc2)c1 (configuration not stated) |
| > 4 h | > 4 h | 0.03 µM | 0.99 |  |  |  |  |  | COc1cc(/C=C/C(=O)OCCCCCN(C)CCCCOC(=O)c2c3ccccc3cc3ccccc23)cc(OC)c1OC |
| > 4 h | > 4 h | 0.04 µM | 0.94 |  |  |  |  |  | COc1cc(/C=C/C(=O)OCCCCCCN(C)CCOC(=O)c2c3ccccc3cc3ccccc23)cc(OC)c1OC |
| > 4 h | > 4 h | 0.02 µM | 0.93 |  | Not Active | 0.3 µM | Not Active | 3.8 µM | COc1cc(/C=C/C(=O)OCCCCCCCCN(C)CCOC(=O)c2cc(OC)c(OC)c(OC)c2)cc(OC)c1OC |
| > 4 h | 2.05 h | 0.07 µM | 0.99 | Unstable |  |  |  |  | COc1cc(/C=C/C(=O)OCCCCN(C)CCCCCCOC(=O)c2cc(OC)c(OC)c(OC)c2)cc(OC)c1OC |
| > 4 h | > 4 h | 0.04 µM | 0.91 |  | Not Active | 0.22 µM | Not Active | 4.5 µM | COc1cc(/C=C/C(=O)OCCN(C)CCCCCCCCOC(=O)c2cc(OC)c(OC)c(OC)c2)cc(OC)c1OC |
| > 4 h | > 4 h | 0.04 µM | 0.94 |  |  |  |  |  | COc1cc(/C=C/C(=O)OCCCCN(C)CCCCCOC(=O)c2c3ccccc3cc3ccccc23)cc(OC)c1OC |
| > 4 h | > 4 h | 0.24 µM | 0.9 |  |  |  |  |  | COc1cc(/C=C/C(=O)OCCCCCCN(C)CCCOC(=O)c2cc(OC)c(OC)c(OC)c2)cc(OC)c1OC |
| > 4 h | > 4 h | 0.46 µM | 0.91 |  |  |  |  |  | COc1cc(/C=C/C(=O)OCCN(C)CCCCCCOC(=O)c2cc(OC)c(OC)c(OC)c2)cc(OC)c1OC |
| > 4 h | > 4 h | 0.2 µM | 0.79 |  |  |  |  |  | COc1cc(/C=C/C(=O)OCCN(C)CCCCCCOC(=O)c2c3ccccc3cc3ccccc23)cc(OC)c1OC |
| > 4 h | > 4 h | 0.05 µM | 0.99 |  | Not Active | 0.34 µM | Not Active | 5.4 µM | COc1cc(/C=C/C(=O)OCCCCCCCCN(C)CCOC(=O)c2c3ccccc3cc3ccccc23)cc(OC)c1OC |
| > 4 h | > 4 h | 0.01 µM | 0.99 |  | Not Active | 0.2 µM | Active | 16 µM | COc1cc(/C=C/C(=O)OCCCCCCN(C)CCCCOC(=O)c2cc(OC)c(OC)c(OC)c2)cc(OC)c1OC |
| > 4 h | > 4 h | 0.02 µM | 0.98 |  |  |  |  |  | COc1cc(/C=C/C(=O)OCCCCCCCN(C)CCOC(=O)c2c3ccccc3cc3ccccc23)cc(OC)c1OC |
| > 4 h | > 4 h | 0.07 µM | 0.79 |  |  |  |  |  | COc1cc(/C=C/C(=O)OCCN(C)CCCCCCCOC(=O)c2cc(OC)c(OC)c(OC)c2)cc(OC)c1OC |
| > 4 h | > 4 h |  |  |  |  |  |  |  | COc1cc(/C=C/C(=O)OCCCCCN(C)CCCCCOC(=O)c2cc(OC)c(OC)c(OC)c2)cc(OC)c1OC |
| > 4 h | > 4 h | 0.04 µM | 0.99 |  |  |  |  |  | COc1cc(/C=C/C(=O)OCCCCCCCN(C)CCOC(=O)c2cc(OC)c(OC)c(OC)c2)cc(OC)c1OC |
| > 4 h | > 4 h | 0.1 µM | 0.94 |  |  |  |  |  | COc1cc(/C=C/C(=O)OCCCCCN(C)CCCCOC(=O)c2cc(OC)c(OC)c(OC)c2)cc(OC)c1OC |
